Measurements taken from ChEMBL document CHEMBL1123516, “Substituted 1,3,4-thiadiazoles with anticonvulsant activity. 1. Hydrazines” (J Med Chem, 1986).

Columns and labels:
Mus musculus [1] = assay: Anticonvulsant activity tested by maximal metrazole seizure (MMS) test in mouse after 1 hr of administration; format: functional
Method in brief: (§1)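 Male BKW mice, 18-22 g, dosed orally with compound in 2% Tween 80/water. Metrazol 120 mg/kg ip was given 1 h after dosing. ED50 for block of hind limb tonic seizure was derived by Bliss probit analysis.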

Mus musculus [2] = assay: Anticonvulsant activity tested by maximal electroshock test (MES) in mouse after 1 hr of administration; format: functional
Method in brief: (§2)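 Male BKW mice (LACA origin), 18-22 g, dosed ip or po with compound dissolved or suspended in 2% Tween 80 in distilled water. Readout was block of hind limb tonic seizure. ED50 was derived by probit analysis using the computerized Bliss method.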

[3] = Neurotoxicity by performing a rotarod test in mouse after 1 hr of administration; format: toxicity, organism-based; settings: in vivo
Method in brief: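 Male BKW mice, 18-22 g, were pre-trained on a rotorod turning at 16 rpm (3 cm drum). They were dosed ip or po in 2% Tween 80/water and tested at timed intervals. TD50, the dose at which 50% fell off the rod, was derived by probit analysis.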

Rattus norvegicus [4] = assay: Inhibition of hind limb tonus was tested by maximal electroshock test (MES) in rat after 4 hr of peroral administration; format: functional; settings: Hindlimb, po
[5] = Protective index (rat) was from the ratio of plasma concentration at which side effects occur by plasma concentration at which anticonvulsant activity occur.; format: functional
Method in brief: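 Rat plasma drug concentration at rotorod impairment was divided by the plasma concentration at MES anticonvulsant activity. Both were measured by HPLC-UV in plasma from dosed rats.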

Mus musculus [6] = assay: Inhibition of hind limb tonus was tested at time of peak effect by maximal electroshock test (MES) in mouse on intraperitoneal administration of compound; format: functional; settings: Hindlimb, ip; method in brief: as §2
Rattus norvegicus [7] = assay: Inhibition of hind limb tonus was tested at time of peak effect by maximal electroshock test (MES) on intraperitoneal administration of compound in rats; format: functional; settings: Hindlimb, ip
Mus musculus [8] = assay: Inhibition of hind limb tonus was tested by maximal electroshock test (MES) in mouse after 1 hr of peroral administration of compound; format: functional; settings: Hindlimb, po; method in brief: as §2
Rattus norvegicus [9] = assay: Inhibition of hind limb tonus was tested by maximal metrazole seizure test after 4 hr of peroral administration; format: functional; settings: Hindlimb, po
Mus musculus [10] = assay: Inhibition of hind limb tonus was tested by maximal metrazole seizure (MMS) test in mouse after 1 hr of peroral administration; format: functional; settings: Hindlimb, po; method in brief: as §1
Rattus norvegicus [11] = assay: Inhibition of hind limb tonus was tested by maximal metrazole seizure test after 1 hr of peroral administration of compound; format: functional; settings: Hindlimb, po
Rattus norvegicus [12] = assay: Inhibition of hind limb tonus was tested by maximal electroshock test (MES) in rat after 1 hr of peroral administration; format: functional; settings: Hindlimb, po
Rattus norvegicus [13] = assay: Maximum percent fall in mean arterial blood pressure was evaluated by injecting 100 mg/kg perorally in DOCA hypertensive rats; format: functional; settings: route oral
Rattus norvegicus [14] = assay: Inhibition of hind limb tonus was tested at time of peak effect by maximal electroshock test (MES) in rat on intraperitoneal administration of compound; format: functional; settings: Hindlimb, ip
Method in brief: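 Rats received compound intraperitoneally and were tested at the time of peak effect. ED50 was the dose blocking hind limb tonic seizure in 50% of animals, derived by probit analysis using the Bliss computerized method (Finney).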

[15] = Effect of compound on mouse motor performance was tested by performing a rotarod test after 1 hr of peroral administration; format: ADME, organism-based; settings: in vivo, po
Method in brief: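 Male BKW mice (LACA origin, 18-22 g) were pre-trained on a rotorod at 16 rpm with a 3 cm drum. Compound was given orally in 2% Tween 80 in water, and mice were tested 1 h later. TD50 was the dose at which 50% fell off, derived by probit analysis.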

[16] = Effect of compound on mouse motor performance was tested by rotarod test administered intraperitoneally; format: ADME, organism-based; settings: in vivo, ip
Method in brief: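 Male BKW mice (18-22 g) were pre-trained on a 16 rpm rotorod with a 3 cm drum. Drug was injected intraperitoneally as a solution or suspension in 2% aqueous Tween 80, and mice were tested at the time of peak effect. TD50 was the dose making 50% of trained animals fall off, calculated by probit analysis.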

Mus musculus [17] = assay: Inhibition of hind limb tonus was tested at time of peak effect by maximal metrazole seizure (MMS) test administered intraperitoneally in mouse; format: organism-based; settings: Hindlimb, ip
Method in brief: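 Male BKW mice (18-22 g) received compound intraperitoneally in 2% aqueous Tween 80 and were challenged with metrazol 120 mg/kg ip at the time of peak effect. ED50 for block of hind limb tonic seizure in 50% of mice was obtained by probit analysis.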

SMILES	ED50 (Mus musculus [1])	ED50 (Mus musculus [2])	TD50 at 1 h [3]	also measured
CN(N)c1nnc(CCc2ccccc2)s1.Cl	49 mg/kg	51 mg/kg	317 mg/kg	–
NN(c1ccccc1)c1nnc(-c2ccccc2Cl)s1	> 100 mg/kg	> 100 mg/kg	–	–
CN(C)N(C)c1nnc(-c2ccccc2Cl)s1.Cl	> 100 mg/kg	53 mg/kg	347 mg/kg	–
CC(C)NNc1nnc(-c2ccccc2Cl)s1	50 mg/kg	50 mg/kg	200 mg/kg	–
Cc1ccccc1-c1nnc(N(C)N(C)C)s1	68 mg/kg	25 mg/kg	167 mg/kg	–
CNN(Cc1ccccc1)c1nnc(-c2ccccc2Cl)s1.Cl	> 100 mg/kg	> 100 mg/kg	–	–
CN(N)c1nnc(-c2ccccc2Cc2ccccc2)s1.Cl	54 mg/kg	50 mg/kg	–	–
CN(N)c1nnc(-c2cccc(Oc3ccccc3)c2)s1	111 mg/kg	100 mg/kg	–	–
CCCCCCOc1ccccc1-c1nnc(N(C)N)s1.Cl	27 mg/kg	26 mg/kg	~160 mg/kg	–
CN(N)c1nnc(-c2ccc(-c3ccccc3)cc2)s1	–	> 200 mg/kg	–	–
CN(N)c1nnc(-c2ccccc2Oc2ccccc2)s1.Cl	33 mg/kg	33 mg/kg	< 400 mg/kg	–
CN(Nc1ccccc1)c1nnc(-c2ccccc2Cl)s1	> 100 mg/kg	> 100 mg/kg	–	–
NC(=O)N1c2ccccc2C=Cc2ccccc21 [CARBAMAZEPINE]	–	–	–	ED50 (Rattus norvegicus [4]): 7 mg/kg; PI [5]: 2.51; ED50 (Mus musculus [6]): 6 mg/kg; ED50 (Rattus norvegicus [7]): 2 mg/kg; ED50 (Mus musculus [8]): 20 mg/kg; ED50 (Rattus norvegicus [9]): 5 mg/kg; ED50 (Mus musculus [10]): 11 mg/kg; ED50 (Rattus norvegicus [11]): 3 mg/kg; ED50 (Rattus norvegicus [12]): 4 mg/kg
Cc1ccccc1-c1nnc(N(C)NC2CCCC2)s1.Cl	81 mg/kg	110 mg/kg	–	–
Cc1ccccc1-c1nnc(NNC2CCCC2)s1.Cl	> 100 mg/kg	> 100 mg/kg	–	–
Cl.NNc1nnc(-c2ccccc2-c2ccccc2)s1	33 mg/kg	28 mg/kg	627 mg/kg	Decrease in blood pressure (Rattus norvegicus [13]): 18%
CNN(c1nnc(-c2ccccc2Cl)s1)C(C)C	> 100 mg/kg	> 100 mg/kg	–	–
Cc1ccccc1-c1nnc(NNC(c2ccccc2)c2ccccc2)s1	> 100 mg/kg	> 200 mg/kg	–	–
NN(c1ccccc1)c1nnc(-c2ccccc2-c2ccccc2)s1	> 100 mg/kg	> 100 mg/kg	–	–
Cc1ccccc1-c1nnc(NN(C)C)s1.Cl	> 100 mg/kg	60 mg/kg	> 250 mg/kg	–
CCNN(Cc1ccccc1)c1nnc(-c2ccccc2C)s1.Cl	> 100 mg/kg	> 100 mg/kg	–	–
CCCCCCOc1ccccc1-c1nnc(NNc2ccccc2)s1.Cl	> 100 mg/kg	> 100 mg/kg	–	–

SMILES	ED50 (Mus musculus [1])	ED50 (Mus musculus [2])	TD50 at 1 h [3]	also measured
Cc1ccccc1-c1nnc(N(N)c2ccccc2)s1	> 100 mg/kg	> 100 mg/kg	> 400 mg/kg	–
CCCCN(N)c1nnc(-c2ccccc2C)s1.Cl	60 mg/kg	119 mg/kg	–	–
Cc1ccccc1-c1nnc(NN)s1.Cl	30 mg/kg	> 100 mg/kg	55 mg/kg	Decrease in blood pressure (Rattus norvegicus [13]): 63%
Cl.NN(Cc1ccccc1)c1nnc(-c2ccccc2-c2ccccc2)s1	> 200 mg/kg	> 200 mg/kg	–	–
NN(CCc1ccccc1)c1nnc(-c2ccccc2Cl)s1	~200 mg/kg	> 100 mg/kg	–	–
Cc1ccccc1-c1nnc(NNc2ccccc2)s1	> 100 mg/kg	> 100 mg/kg	–	–
CC(C)NN(C)c1nnc(-c2ccccc2Cl)s1.Cl	30 mg/kg	16 mg/kg	71 mg/kg	–
Cl.NN(c1nnc(-c2ccccc2Cl)s1)C1CCCCC1	> 100 mg/kg	> 100 mg/kg	–	–
Clc1ccccc1-c1nnc(NNC2CCCC2)s1	> 100 mg/kg	> 100 mg/kg	–	–
Cc1ccccc1-c1nnc(N(C)N)s1.Cl	41 mg/kg	75 mg/kg	108 mg/kg	Decrease in blood pressure (Rattus norvegicus [13]): 29%
Cc1ccccc1-c1nnc(N(C)NC(c2ccccc2)c2ccccc2)s1	> 200 mg/kg	> 200 mg/kg	–	–
CNN(C)c1nnc(-c2ccccc2Cl)s1	25 mg/kg	43 mg/kg	106 mg/kg	–
CNN(C)c1nnc(-c2ccccc2-c2ccccc2)s1.Cl	> 100 mg/kg	~100 mg/kg	–	–
CC(C)NN(C)c1nnc(-c2ccccc2-c2ccccc2)s1.Cl	66 mg/kg	55 mg/kg	–	–
CCCCCCOc1ccccc1-c1nnc(N(C)NC(C)C)s1.Cl	56 mg/kg	97 mg/kg	–	–
Cl.NNc1nnc(-c2ccc(-c3ccccc3)cc2)s1	–	> 200 mg/kg	–	–
CCCCCCOc1ccccc1-c1nnc(NNC(C)C)s1.Cl	> 100 mg/kg	> 100 mg/kg	–	–
Cc1ccccc1-c1nnc(N(C)NC(C)C)s1.Cl	38 mg/kg	35 mg/kg	–	–
Cl.c1ccc(NNc2nnc(-c3ccccc3-c3ccccc3)s2)cc1	> 100 mg/kg	> 100 mg/kg	–	–
Cc1ccccc1-c1nnc(NNC(C)C)s1	54 mg/kg	83 mg/kg	449 mg/kg	–
CN(N)c1nnc(Cc2ccccc2)s1.Cl	25 mg/kg	11 mg/kg	280 mg/kg	–
NN(Cc1ccccc1)c1nnc(-c2ccccc2Cl)s1	143 mg/kg	186 mg/kg	–	–

SMILES	ED50 (Mus musculus [1])	ED50 (Mus musculus [2])	TD50 at 1 h [3]	also measured
CNN(Cc1ccccc1)c1nnc(-c2ccccc2C)s1.Cl	93 mg/kg	109 mg/kg	341 mg/kg	–
CC(C)N(N)c1nnc(-c2ccccc2-c2ccccc2)s1	> 100 mg/kg	> 100 mg/kg	–	–
Cc1ccccc1-c1nnc(N(N)C(C)C)s1.Cl	49 mg/kg	54 mg/kg	–	–
CN(N)c1nnc(-c2ccccc2Sc2ccccc2)s1.Cl	27 mg/kg	43 mg/kg	–	–
Cc1ccccc1-c1nnc(N(Cc2ccccc2)N(C)C)s1.Cl	> 100 mg/kg	> 200 mg/kg	–	–
CN(N)c1nnc(-c2ccccc2Cl)s1.Cl	41 mg/kg	20 mg/kg	136 mg/kg	–
Cl.Clc1ccccc1-c1nnc(NNCc2ccccc2)s1	> 100 mg/kg	> 100 mg/kg	–	–
CNN(C)c1nnc(-c2ccccc2C)s1	23 mg/kg	10 mg/kg	72 mg/kg	–
CN(NC1CCCC1)c1nnc(-c2ccccc2Cl)s1.Cl	> 100 mg/kg	106 mg/kg	–	–
Cc1ccccc1-c1nnc(NN(C)C(C)C)s1	> 100 mg/kg	140 mg/kg	–	–
CC(C)N(c1nnc(-c2ccccc2Cl)s1)N(C)C.Cl	> 200 mg/kg	116 mg/kg	–	–
CCC1(c2ccccc2)C(=O)NC(=O)NC1=O [PHENOBARBITAL]	–	–	–	ED50 (Rattus norvegicus [14]): 3 mg/kg; ED50 (Rattus norvegicus [4]): 3 mg/kg; PI [5]: 2.42; TD50 at 1 h [15]: 68 mg/kg; ED50 (Mus musculus [6]): 18 mg/kg; ED50 (Mus musculus [8]): 12 mg/kg; TD50 [16]: 86 mg/kg; ED50 (Rattus norvegicus [9]): 5 mg/kg; ED50 (Mus musculus [17]): 6 mg/kg; ED50 (Mus musculus [10]): 4 mg/kg; ED50 (Rattus norvegicus [11]): 4 mg/kg; ED50 (Rattus norvegicus [12]): 9 mg/kg
Cc1ccccc1-c1nnc(N(N)Cc2ccccc2)s1	44 mg/kg	27 mg/kg	> 200 mg/kg	–
CCCCCCOc1ccccc1-c1nnc(N(C)NC)s1.Cl	39 mg/kg	< 250 mg/kg	–	–
CC(C)NNc1nnc(-c2ccccc2-c2ccccc2)s1	44 mg/kg	35 mg/kg	–	–
CNNc1nnc(-c2ccccc2C)s1	> 100 mg/kg	> 100 mg/kg	–	–
CNN(c1nnc(-c2ccccc2C)s1)C(C)C.Cl	> 100 mg/kg	> 100 mg/kg	–	–
CCCCCCOc1ccccc1-c1nnc(NNC2CCCC2)s1.Cl	> 100 mg/kg	> 100 mg/kg	–	–
CC(C)N(N)c1nnc(-c2ccccc2Cl)s1	> 100 mg/kg	54 mg/kg	> 800 mg/kg	–
Cl.NNc1nnc(-c2ccccc2Cl)s1	25 mg/kg	70 mg/kg	> 568 mg/kg	Decrease in blood pressure (Rattus norvegicus [13]): 21%
Clc1ccccc1-c1nnc(NNc2ccccc2)s1	> 200 mg/kg	> 100 mg/kg	–	–
